Source: PubChem BioAssay
Results filed as inconclusive are left out.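 Rule for the calls, unless noted: active = viability increase at or above a cutoff of the median across tested compounds plus 3 SD (cut at about 8.5% in these data, passing the limit was not always enough); inconclusive = some gains above the cutoff, reason not given; inactive = the rest.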

Experiments:
[1] = OD615 S. cerevisiae growth inhibition, permissive medium, pilot counter-assay, permissive growth control for S. cerevisiae lifespan shortening project (AID 705;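 active = growth inhibition above 25% in both replicates, a cutoff set 3 SD above the mean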); conditions: OD615, 24 h, at 10 µM, stronger effect = higher value
Outline: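 Test system: Saccharomyces cerevisiae strain carrying genetically modified DeaD replicative-lifespan system; buffer or medium: SC raffinose/galactose permissive medium; dosing: one dose 10 µM, DMSO 0.25% final; times: 24 h exposure, 30 °C; measured by: OD at 615 nm; read-out basis: growth inhibition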

[2] = Restrictive medium S. cerevisiae growth inhibition, OD615, pilot screen of yeast lifespan reduction project, restrictive growth control (AID 706;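 active = growth inhibition above a set limit, 3 SD over mean compound inhibition, in both replicates, cut at about 43% in these data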;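 note: modified DeaD lifespan yeast strain shifted to restrictive glucose medium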); conditions: OD615, 48 h, at 10 µM, stronger effect = higher value
Outline: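 material = engineered S. cerevisiae DeaD strain | buffer or medium = glucose-based CSMM-D restrictive medium | dosing = one concentration, 10 µM final, 0.25% DMSO | schedule = 4 h pre-growth plus 48 h compound exposure, 30 °C | detection = OD615 absorbance reading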

[3] = viability gain of MRP-1-high H69AR cells under doxorubicin, pilot screen, MRP-1 activator project, CellTiter-Glo, duplicate (AID 807); conditions: H69AR viability with doxorubicin, CellTiter-Glo luminescence; at 10 µM; stronger effect = higher value;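 note: compound pretreatment 18-22 h then 72 h combined with doxorubicin; 0% = doxorubicin alone and 100% = vehicle without doxorubicin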
[4] = growth suppression of beta-catenin knockout HCT116, pilot screen, human colon tumor cells (AID 823;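 active = cell viability at or below a set limit in both duplicate runs, the limit being the all-compound median minus 4 SD, cut at about 23% in these data, passing the limit was not always enough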;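 note: 0% = wells killed by 20 µM Hyamine and 100% = untreated DMSO cell wells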); conditions: CellTiter-Glo, 60 h, at 10 µM, stronger effect = lower value
[5] = growth suppression of PTEN-deleted HCT116, pilot screen, cell-based, HCT116 clonal line, CellTiter-Glo (AID 824;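 active = viability at or below 27.92% in each of two runs, the all-compound median minus 4 SD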;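 note: 0% = 20 µM Hyamine control and 100% = vehicle cell control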); conditions: 60 h, at 10 µM, stronger effect = lower value
[6] = inhibitors of the yeast RAM network, pilot screen, dse1pr::URA3 reporter, 5-FOA selection (AID 869;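 active = inhibition over a set limit, the all-compound mean plus 3 SD, in both replicate runs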;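 note: 0% = DMSO wells with no growth and 100% = 10 µM 1-NA-PP1 with full growth; RAM network block rescues cells from 5-FOA so hits raise OD615 growth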); conditions: S. cerevisiae dse1pr::URA3 5-FOA growth, OD615, 2 d; at 10 µM; stronger effect = higher value; strain carries analog-sensitive mutant Cbk1 kinase
[7] = RAM signaling pathway blockade in yeast – S. cerevisiae, Pdr1DBD-CYC8 efflux-inhibited sensitized strain, primary screen (AID 1298;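 active = RAM network inhibition above 8.4% in each of two replicates, 3 SD over the compound average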;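 note: 0% = DMSO untreated cells without growth and 100% = 10 µM 1-NA-PP1 full growth; higher means more yeast growth rescued from 5-FOA killing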); conditions: S. cerevisiae cbk1-as DSE1-URA3 strain, 5-FOA growth OD615, 2 d; at 50 µM; stronger effect = higher value

Cc1cc(C)nc(-n2nc(C)cc2NC(=O)CN2CCC(C)CC2)n1
inactive: growth inhibition [1] -0.83% | growth inhibition [2] 21.6% | viability increase [3] -5.27% | viability [4] 75.3% | viability [5] 85.5% | inhibition [6] 1.01% | RAM network inhibition [7] 2.91%

Cc1cccc(CCNC(=O)CN(C)S(=O)(=O)c2ccc3c(c2)c(=O)n(C)c(=O)n3C)c1
inactive: growth inhibition [1] -12.1% | growth inhibition [2] -22.2% | viability increase [3] -0.92% | viability [4] 102% | viability [5] 90.4% | inhibition [6] 1.75% | RAM network inhibition [7] 2.91%

CCCOc1ccc(NC(=O)c2c(-c3ccccc3)noc2C)cc1
inactive: growth inhibition [1] -3.83% | growth inhibition [2] -7.54% | viability increase [3] -1.84% | viability [4] 103% | viability [5] 90.5% | inhibition [6] 1.34% | RAM network inhibition [7] 2.96%

COc1ccc(-c2noc(Cc3cccs3)n2)cc1
inactive: growth inhibition [1] 0.04% | growth inhibition [2] 3.45% | viability increase [3] -2.47% | viability [4] 102% | viability [5] 93.3% | inhibition [6] 2.76% | RAM network inhibition [7] 4.89%

CCCCCn1c(CN2CC(C)OC(C)C2)nc2c1c(=O)n(C)c(=O)n2C (stereo not given)
inactive: growth inhibition [1] -9.73% | growth inhibition [2] 0.38% | viability increase [3] -1.22% | viability [4] 95.3% | viability [5] 86.6% | inhibition [6] 1.86% | RAM network inhibition [7] 1.97%

O=C(C1COc2ccccc2O1)N1CCn2c(nc3ccccc32)C1 (stereo not given)
inactive: growth inhibition [1] -13.1% | growth inhibition [2] -3.57% | viability increase [3] -2.64% | viability [4] 106% | viability [5] 92% | inhibition [6] 1.85% | RAM network inhibition [7] 4.61%

COC(=O)C1Sc2[nH]c(=O)sc2C(c2ccc(Cl)cc2)C1C(=O)OC (stereo not given)
inactive: growth inhibition [1] -14.8% | growth inhibition [2] -14.8% | viability increase [3] -5.67% | viability [4] 91.3% | viability [5] 88.7% | inhibition [6] 4.36% | RAM network inhibition [7] 2.45%

CC1=C(C(=O)OC2CCCCC2)C(c2ccco2)n2ncnc2N1 (stereo not given)
inactive: growth inhibition [1] -9.02% | growth inhibition [2] 4.91% | viability increase [3] -1.43% | viability [4] 90.7% | viability [5] 88.8% | inhibition [6] 1.47% | RAM network inhibition [7] 5.64%

c1ccc(CNc2ncnc3c2ncn3C2CCCCO2)cc1 (stereo not given)
inactive: growth inhibition [1] -5.22% | growth inhibition [2] -8.96% | viability increase [3] -1.76% | viability [4] 101% | viability [5] 98% | inhibition [6] 1.25% | RAM network inhibition [7] 5.84%

CCOC(=O)N1CCC(NC(=O)c2csc3c2CCCC3)CC1
inactive: growth inhibition [1] -3.1% | growth inhibition [2] -14.7% | viability increase [3] -2.82% | viability [4] 95.2% | viability [5] 93.6% | inhibition [6] 1.29% | RAM network inhibition [7] 3.9%

CCCC(=O)N(Cc1cc2cc(C)ccc2[nH]c1=O)c1ccccc1OC
inactive: growth inhibition [1] 1.1% | growth inhibition [2] 1.19% | viability increase [3] -0.05% | viability [4] 80.7% | viability [5] 78% | inhibition [6] 1.04% | RAM network inhibition [7] 9.81%

CC(=O)c1cc(F)c(N2CCN(CCC#N)CC2)cc1C
inactive: growth inhibition [1] -3.07% | growth inhibition [2] -19.6% | viability increase [3] -0.38% | viability [4] 105% | viability [5] 81.3% | inhibition [6] 0.35% | RAM network inhibition [7] 0.47%

CC(=O)C1(O)C(C)CC2C3CCC4CC(O)CCC4(C)C3=CCC21C (stereo not given)
inactive: growth inhibition [1] -8.11% | growth inhibition [2] -5.04% | viability increase [3] -1.36% | viability [4] 97.2% | viability [5] 90.2% | inhibition [6] 0.305% | RAM network inhibition [7] 9.58%

COc1ccc2c(c1)c(CCN1C(=O)c3ccccc3C1=O)cn2C(=O)c1ccco1
inactive: growth inhibition [1] -5.41% | growth inhibition [2] 0.45% | viability increase [3] -4.3% | viability [4] 85.7% | viability [5] 85.9% | inhibition [6] 2.02% | RAM network inhibition [7] 4.8%

CC(=O)N1CCc2c(sc(NC(=O)CN3C(=O)CCC3=O)c2C(N)=O)C1
inactive: growth inhibition [1] -11.6% | growth inhibition [2] -14.8% | viability increase [3] -1.16% | viability [4] 100% | viability [5] 99.3% | inhibition [6] 1.53% | RAM network inhibition [7] 2.93%

Nc1nnc(N2CCc3ccccc32)s1
inactive: growth inhibition [1] -1.08% | growth inhibition [2] 16.4% | viability increase [3] -4.19% | viability [4] 105% | viability [5] 102% | inhibition [6] 0.805% | RAM network inhibition [7] 0.42%

Cc1ccc(F)c(NC(=O)C2CCCCC2C(=O)O)c1 (stereo not given)
inactive: growth inhibition [1] 1.12% | growth inhibition [2] -20.6% | viability increase [3] -2.22% | viability [4] 90.7% | viability [5] 94% | inhibition [6] 0.145% | RAM network inhibition [7] 2.88%

CC1Oc2ccccc2C=C1C1/C(=C(/O)c2ccccc2)C(=O)C(=O)N1CCCN(C)C (stereo not given)
inactive: growth inhibition [1] -3.27% | growth inhibition [2] 2.81% | viability increase [3] -2.78% | viability [4] 95.6% | viability [5] 97% | inhibition [6] -0.25% | RAM network inhibition [7] 0.77%

CCOc1ccc(C2c3c(oc4cc(C)c(C)cc4c3=O)C(=O)N2CCCN(C)C)cc1OC (stereo not given)
inactive: growth inhibition [1] -3.33% | growth inhibition [2] -1.7% | viability increase [3] -1.6% | viability [4] 108% | viability [5] 98% | inhibition [6] -0.13% | RAM network inhibition [7] -0.66%

Cn1nc(-c2ccc(Cl)cc2)c2cc(C(=O)N3CCOCC3)sc21
inactive: growth inhibition [1] -6.13% | growth inhibition [2] 4.78% | viability increase [3] -5.6% | viability [4] 89.4% | viability [5] 80.5% | inhibition [6] 1.29% | RAM network inhibition [7] 3.38%

CC(=O)Cc1nsc(NC(=O)C2Cc3ccccc3C(=O)O2)n1 (stereo not given)
inactive: growth inhibition [1] -15.5% | growth inhibition [2] -1.69% | viability increase [3] -1.57% | viability [4] 102% | viability [5] 100% | inhibition [6] 0.45% | RAM network inhibition [7] 6.74%

CCN(CC)CCCNC(=O)Cn1cc2c(n1)CCC(C)C2 (stereo not given)
inactive: growth inhibition [1] -3.44% | growth inhibition [2] -0.585% | viability increase [3] -1.22% | viability [4] 96.9% | viability [5] 98.1% | inhibition [6] 2.05% | RAM network inhibition [7] 2.3%

Cc1noc(C(=O)Nc2sc3c(c2C#N)CCC3)c1Cl
inactive: growth inhibition [1] -6.86% | growth inhibition [2] 2.54% | viability increase [3] -1.69% | viability [4] 65.8% | viability [5] 55.6% | inhibition [6] 1.84% | RAM network inhibition [7] 2.59%

COC(=O)c1ccc(C2C(C(C)=O)=C(C)Nc3ncnn32)cc1 (stereo not given)
inactive: growth inhibition [1] -8.45% | growth inhibition [2] 9.82% | viability increase [3] -1.07% | viability [4] 108% | viability [5] 98.7% | inhibition [6] 1.9% | RAM network inhibition [7] 2.09%

Cn1c(Cn2c(=O)sc3ccccc32)nnc1SCC(=O)Nc1cccc(F)c1
inactive: growth inhibition [1] -12% | growth inhibition [2] -5.46% | viability increase [3] -2.58% | viability [4] 97.3% | viability [5] 93.4% | inhibition [6] 1.9% | RAM network inhibition [7] 1.86%

CCOC(=O)N1CCC(NC(=O)Cn2cc3c(n2)CCCC3)CC1
inactive: growth inhibition [1] -1.57% | growth inhibition [2] -0.65% | viability increase [3] -3.35% | viability [4] 107% | viability [5] 92.5% | inhibition [6] 2.6% | RAM network inhibition [7] 2.81%

CCCOc1cccc(C(=O)Nc2cccc(NC(=O)c3ccco3)c2)c1
inactive: growth inhibition [1] -11.2% | growth inhibition [2] -14.9% | viability increase [3] -3.58% | viability [4] 85.3% | viability [5] 91.6% | inhibition [6] 1.04% | RAM network inhibition [7] 8.68%

COc1ccc(Cn2nnc3c(=O)[nH]c(C(=O)NCCc4ccc(F)cc4)nc32)cc1OC
inactive: growth inhibition [1] -3.32% | growth inhibition [2] -2.82% | viability increase [3] -0.55% | viability [4] 114% | viability [5] 100% | inhibition [6] 2.69% | RAM network inhibition [7] 0.97%

CCC1(C(=O)O)NC(c2cc(OC)ccc2O)C2C(=O)N(Cc3ccccc3)C(=O)C21 (stereo not given)
inactive: growth inhibition [1] 2.51% | growth inhibition [2] -7.93% | viability increase [3] -0.32% | viability [4] 102% | viability [5] 99.8% | inhibition [6] 0.37% | RAM network inhibition [7] 1.51%

CCOC(=O)C1=C(C)N=c2s/c(=C\C(=O)OC)c(=O)n2C1c1ccc(OC)cc1 (stereo not given)
inactive: growth inhibition [1] -2.88% | growth inhibition [2] 11.6% | viability increase [3] -2.64% | viability [4] 100% | viability [5] 101% | inhibition [6] 1.73% | RAM network inhibition [7] 4.95%

COCCn1c(=O)[nH]c2cc(C(=O)NCCN3CCN(c4ccccc4)CC3)ccc2c1=O
inactive: growth inhibition [1] -5.1% | growth inhibition [2] 7.77% | viability increase [3] -0.22% | viability [4] 92.5% | viability [5] 93.2% | inhibition [6] 1.11% | RAM network inhibition [7] 3.35%

O=C(NCC1CCCO1)c1ccc2c(=O)n(CCc3ccccc3)c(=O)[nH]c2c1 (stereo not given)
inactive: growth inhibition [1] -3.02% | growth inhibition [2] -27% | viability increase [3] -1.15% | viability [4] 104% | viability [5] 102% | inhibition [6] 4.28% | RAM network inhibition [7] 3.8%

O=C(CCNS(=O)(=O)c1cccc2nsnc12)NCCc1ccccc1
inactive: growth inhibition [1] 3.27% | growth inhibition [2] -1.99% | viability increase [3] -1.34% | viability [4] 105% | viability [5] 97.6% | inhibition [6] 0.11% | RAM network inhibition [7] 1.2%

CCOC(=O)N1CCN(C(=O)c2ccccc2NC(=O)COc2ccccc2C)CC1
inactive: growth inhibition [1] -9.27% | growth inhibition [2] 3.48% | viability increase [3] -1.77% | viability [4] 86.3% | viability [5] 82.2% | inhibition [6] 1.29% | RAM network inhibition [7] 5.67%

CCCc1cc(=O)[nH]c(SCC(=O)N2CCN(S(=O)(=O)c3ccc(C)cc3)C2)n1
inactive: growth inhibition [1] -4.67% | growth inhibition [2] -21.2% | viability increase [3] -1.75% | viability [4] 98.8% | viability [5] 85.6% | inhibition [6] 2.64% | RAM network inhibition [7] 3.8%
